Measured values published in ChEMBL document CHEMBL4184148 (Bioorg Med Chem Lett, 2017).

How the values were obtained:
[1] = target: Inhibitor of nuclear factor kappa-B kinase subunit alpha (Homo sapiens) (UniProt O15111); assay: Binding affinity to wild-type human full length IKK-alpha (M1 to E745 residues) expressed in HEK293 cells at 1 uM by Kinomescan method relative to control; assay type: cell-based
In short: (§1)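 Run as one kinome-wide competition binding panel with each compound at a single fixed concentration. Results were plotted as a kinome-wide selectivity map.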

[2] = target: TGF-beta receptor type-2 (Homo sapiens) (UniProt P37173); assay: Binding affinity to wild-type human partial length TGFBR2 (I218 to K567 residues) expressed in Escherichia coli BL21 at 1 uM by Kinomescan method relative to control
[3] = target: Testis-specific serine/threonine-protein kinase 3 (Homo sapiens) (UniProt Q96PN8); assay: Binding affinity to wild-type human full length TSSK3 (M1 to T268 residues) expressed in HEK293 cells at 1 uM by Kinomescan method relative to control; assay type: cell-based
In short: (§2)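 Kinome-wide competition binding panel run by an outside provider, with each compound tested at a single concentration. Activity is read against the kinase panel.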

[4] = target: Serine/threonine-protein kinase 4 (Homo sapiens) (UniProt Q13043); assay: Binding affinity to wild-type human full length MST1 (M1 to F487 residues) expressed in Escherichia coli BL21 at 1 uM by Kinomescan method relative to control; in short: as §1
[5] = target: Citron Rho-interacting kinase (Homo sapiens) (UniProt O14578); assay: Binding affinity to wild-type human partial length CIT (M68 to E432 residues) expressed in Escherichia coli BL21 at 1 uM by Kinomescan method relative to control
[6] = target: Tyrosine-protein kinase Lck (Homo sapiens) (UniProt P06239); assay: Binding affinity to wild-type human partial length LCK (R207 to P509 residues) expressed in Escherichia coli BL21 at 1 uM by Kinomescan method relative to control
[7] = tested on: Phosphatidylinositol 4,5-bisphosphate 3-kinase catalytic subunit alpha isoform (Homo sapiens), P42336 [E545A]; assay: Binding affinity to human partial length PIK3CA E545A mutant (R108 to N1068 residues) expressed in HEK293 cells at 1 uM by Kinomescan method relative to control; assay type: cell-based
[8] = target: Serine/threonine-protein kinase BRSK1 (Homo sapiens) (UniProt Q8TDC3); assay: Binding affinity to wild-type human partial length BRSK1 (M1 to E754 residues) expressed in Escherichia coli BL21 at 1 uM by Kinomescan method relative to control
[9] = tested on: Mast/stem cell growth factor receptor Kit (Homo sapiens), P10721 [V559D,V654A]; assay: Binding affinity to human partial length KIT V559D/V654A double mutant (Y545 to D952 residues) expressed in Escherichia coli BL21 at 1 uM by Kinomescan method relative to control
[10] = tested on: eIF-2-alpha kinase GCN2 (Homo sapiens), Q9P2K8 [S808G]; assay: Binding affinity to wild-type human partial length GCN2 kinase domain 2 (R585 to T1018 residues) S808G mutant expressed in Escherichia coli BL21 at 1 uM by Kinomescan method relative to control
[11] = target: Dual specificity mitogen-activated protein kinase kinase 7 (Homo sapiens) (UniProt O14733); assay: Binding affinity to wild-type human full length MKK7 (M1 to R419 residues) expressed in HEK293 cells at 1 uM by Kinomescan method relative to control; assay type: cell-based; in short: as §1
[12] = target: Serine/threonine-protein kinase Nek10 (Homo sapiens) (UniProt Q6ZWH5); assay: Binding affinity to wild-type human partial length NEK10 (L488 to R809 residues) expressed in HEK293 cells at 1 uM by Kinomescan method relative to control; assay type: cell-based
[13] = target: Myosin light chain kinase 2, skeletal/cardiac muscle (Homo sapiens) (UniProt Q9H1R3); assay: Binding affinity to wild-type human partial length MYLK2 (D258 to K570 residues) expressed in Escherichia coli BL21 at 1 uM by Kinomescan method relative to control
[14] = target: Serine/threonine-protein kinase Nek3 (Homo sapiens) (UniProt P51956); assay: Binding affinity to wild-type human full length NEK3 (M1 to R506 residues) expressed in HEK293 cells at 1 uM by Kinomescan method relative to control; assay type: cell-based; in short: as §2
[15] = target: 3-phosphoinositide-dependent protein kinase 1 (Homo sapiens) (UniProt O15530); assay: Binding affinity to wild-type human full length PDPK1 (M1 to Q556 residues) expressed in Escherichia coli BL21 at 1 uM by Kinomescan method relative to control; in short: as §2
[16] = target: Phosphatidylinositol 4,5-bisphosphate 3-kinase catalytic subunit beta isoform (Homo sapiens) (UniProt P42338); assay: Binding affinity to wild-type human partial length PIK3CB (P118 to S1070 residues) expressed in HEK293 cells at 1 uM by Kinomescan method relative to control; assay type: cell-based
[17] = target: Ribosomal protein S6 kinase alpha-5 (Homo sapiens) (UniProt O75582); assay: Binding affinity to wild-type human partial length C-terminal RPS6KA5 kinase domain 2 (V390 to T718 residues) expressed in Escherichia coli BL21 at 1 uM by Kinomescan method relative to control
[18] = target: Dual specificity mitogen-activated protein kinase kinase 3 (Homo sapiens) (UniProt P46734); assay: Binding affinity to wild-type human full length MEK3 (M1 to S318 residues) expressed in HEK293 cells at 1 uM by Kinomescan method relative to control; assay type: cell-based; in short: as §1
[19] = target: Serine/threonine-protein kinase Nek9 (Homo sapiens) (UniProt Q8TD19); assay: Binding affinity to wild-type human partial length NEK9 (P32 to R328 residues) expressed in Escherichia coli BL21 at 1 uM by Kinomescan method relative to control
[20] = target: Mitogen-activated protein kinase 15 (Homo sapiens) (UniProt Q8TD08); assay: Binding affinity to wild-type human partial length ERK8 (M1 to P437 residues) expressed in Escherichia coli BL21 at 1 uM by Kinomescan method relative to control
[21] = target: Tyrosine-protein kinase Blk (Homo sapiens) (UniProt P51451); assay: Binding affinity to wild-type human partial length BLK (G211 to L503 residues) expressed in Escherichia coli BL21 at 1 uM by Kinomescan method relative to control
[22] = target: Mitogen-activated protein kinase kinase kinase kinase 4 (Homo sapiens) (UniProt O95819); assay: Binding affinity to wild-type human partial length MAP4K4 (M1 to R310 residues) expressed in Escherichia coli BL21 at 1 uM by Kinomescan method relative to control
[23] = target: Casein kinase I isoform alpha-like (Homo sapiens) (UniProt Q8N752); assay: Binding affinity to wild-type human full length CSNK1A1L (M1 to N337 residues) expressed in Escherichia coli BL21 at 1 uM by Kinomescan method relative to control; in short: as §1
[24] = target: Serine/threonine-protein kinase MRCK gamma (Homo sapiens) (UniProt Q6DT37); assay: Binding affinity to wild-type human partial length DMPK2 (S46 to S408 residues) expressed in Escherichia coli BL21 at 1 uM by Kinomescan method relative to control
[25] = tested on: Receptor-type tyrosine-protein kinase FLT3 (Homo sapiens), P36888 [D835Y]; assay: Binding affinity to human partial length FLT3 D835Y mutant (Q580 to Y969 residues) expressed in Escherichia coli BL21 at 1 uM by Kinomescan method relative to control

Chain of Mitogen-activated protein kinase 15 (Homo sapiens) (Q8TD08 whole entry, the tested form may be a part): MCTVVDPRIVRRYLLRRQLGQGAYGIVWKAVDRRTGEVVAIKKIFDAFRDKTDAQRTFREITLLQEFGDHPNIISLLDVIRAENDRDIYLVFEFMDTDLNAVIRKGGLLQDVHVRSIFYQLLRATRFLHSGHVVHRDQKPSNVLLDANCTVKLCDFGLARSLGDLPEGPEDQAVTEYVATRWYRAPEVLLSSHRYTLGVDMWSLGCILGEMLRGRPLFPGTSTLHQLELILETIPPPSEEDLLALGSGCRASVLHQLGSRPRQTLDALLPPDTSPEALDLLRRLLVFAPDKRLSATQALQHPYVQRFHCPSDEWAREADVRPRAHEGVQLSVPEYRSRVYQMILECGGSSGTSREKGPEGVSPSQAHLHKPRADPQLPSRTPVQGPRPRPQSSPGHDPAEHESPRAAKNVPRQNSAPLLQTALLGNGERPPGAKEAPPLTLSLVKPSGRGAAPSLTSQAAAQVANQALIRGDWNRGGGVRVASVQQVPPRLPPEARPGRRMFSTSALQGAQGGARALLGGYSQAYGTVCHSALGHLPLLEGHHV
Chain of Dual specificity mitogen-activated protein kinase kinase 7 (Homo sapiens) (O14733 whole entry, the tested form may be a part): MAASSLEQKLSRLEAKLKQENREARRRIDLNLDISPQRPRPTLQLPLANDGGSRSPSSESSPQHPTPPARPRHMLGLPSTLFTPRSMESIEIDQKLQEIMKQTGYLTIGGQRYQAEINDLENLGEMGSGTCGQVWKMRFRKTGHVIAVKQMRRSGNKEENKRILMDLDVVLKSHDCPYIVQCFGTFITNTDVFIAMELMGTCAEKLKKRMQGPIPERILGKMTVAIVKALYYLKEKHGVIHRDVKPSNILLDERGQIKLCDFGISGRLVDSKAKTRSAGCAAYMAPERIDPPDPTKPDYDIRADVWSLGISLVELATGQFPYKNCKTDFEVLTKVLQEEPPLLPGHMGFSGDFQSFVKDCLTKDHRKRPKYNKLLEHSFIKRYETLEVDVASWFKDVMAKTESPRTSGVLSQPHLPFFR
Chain of Serine/threonine-protein kinase BRSK1 (Homo sapiens) (Q8TDC3 whole entry, the tested form may be a part): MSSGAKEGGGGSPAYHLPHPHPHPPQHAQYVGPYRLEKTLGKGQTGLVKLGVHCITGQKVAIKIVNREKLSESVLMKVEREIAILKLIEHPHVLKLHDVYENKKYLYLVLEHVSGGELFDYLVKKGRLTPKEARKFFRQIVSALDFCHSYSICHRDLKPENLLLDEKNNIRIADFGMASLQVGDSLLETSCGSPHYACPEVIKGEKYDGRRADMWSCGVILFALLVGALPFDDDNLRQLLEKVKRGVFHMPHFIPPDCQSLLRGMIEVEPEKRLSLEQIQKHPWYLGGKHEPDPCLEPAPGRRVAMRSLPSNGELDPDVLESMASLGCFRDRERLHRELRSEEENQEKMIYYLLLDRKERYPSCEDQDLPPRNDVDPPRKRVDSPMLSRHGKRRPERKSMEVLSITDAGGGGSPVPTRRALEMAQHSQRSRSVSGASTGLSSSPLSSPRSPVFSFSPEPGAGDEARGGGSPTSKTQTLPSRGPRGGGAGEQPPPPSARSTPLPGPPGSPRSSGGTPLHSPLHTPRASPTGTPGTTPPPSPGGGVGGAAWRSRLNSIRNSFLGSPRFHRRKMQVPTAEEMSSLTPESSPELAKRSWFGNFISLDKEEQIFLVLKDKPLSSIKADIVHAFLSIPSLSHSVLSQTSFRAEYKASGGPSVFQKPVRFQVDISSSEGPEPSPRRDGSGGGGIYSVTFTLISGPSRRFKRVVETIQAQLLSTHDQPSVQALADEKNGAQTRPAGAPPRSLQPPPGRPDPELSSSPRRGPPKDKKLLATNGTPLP
Chain of Tyrosine-protein kinase Lck (Homo sapiens) (P06239 2-509 limits assumed): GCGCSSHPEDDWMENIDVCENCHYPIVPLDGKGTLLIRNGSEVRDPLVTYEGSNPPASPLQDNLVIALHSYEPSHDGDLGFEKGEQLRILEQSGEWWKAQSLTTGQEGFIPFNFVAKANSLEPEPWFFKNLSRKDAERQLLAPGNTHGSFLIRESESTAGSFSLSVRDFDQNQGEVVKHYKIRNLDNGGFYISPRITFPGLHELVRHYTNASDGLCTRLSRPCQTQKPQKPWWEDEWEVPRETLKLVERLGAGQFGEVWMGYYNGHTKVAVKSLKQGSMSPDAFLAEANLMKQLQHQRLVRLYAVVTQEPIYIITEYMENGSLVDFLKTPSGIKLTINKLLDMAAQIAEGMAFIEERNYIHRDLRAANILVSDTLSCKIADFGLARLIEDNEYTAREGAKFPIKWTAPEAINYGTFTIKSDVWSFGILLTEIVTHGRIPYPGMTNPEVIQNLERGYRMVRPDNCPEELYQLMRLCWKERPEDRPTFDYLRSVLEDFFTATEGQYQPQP
Chain of Mast/stem cell growth factor receptor Kit (Homo sapiens), P10721 [V559D,V654A] (P10721 whole entry V559D/V654A, the tested form may be a part): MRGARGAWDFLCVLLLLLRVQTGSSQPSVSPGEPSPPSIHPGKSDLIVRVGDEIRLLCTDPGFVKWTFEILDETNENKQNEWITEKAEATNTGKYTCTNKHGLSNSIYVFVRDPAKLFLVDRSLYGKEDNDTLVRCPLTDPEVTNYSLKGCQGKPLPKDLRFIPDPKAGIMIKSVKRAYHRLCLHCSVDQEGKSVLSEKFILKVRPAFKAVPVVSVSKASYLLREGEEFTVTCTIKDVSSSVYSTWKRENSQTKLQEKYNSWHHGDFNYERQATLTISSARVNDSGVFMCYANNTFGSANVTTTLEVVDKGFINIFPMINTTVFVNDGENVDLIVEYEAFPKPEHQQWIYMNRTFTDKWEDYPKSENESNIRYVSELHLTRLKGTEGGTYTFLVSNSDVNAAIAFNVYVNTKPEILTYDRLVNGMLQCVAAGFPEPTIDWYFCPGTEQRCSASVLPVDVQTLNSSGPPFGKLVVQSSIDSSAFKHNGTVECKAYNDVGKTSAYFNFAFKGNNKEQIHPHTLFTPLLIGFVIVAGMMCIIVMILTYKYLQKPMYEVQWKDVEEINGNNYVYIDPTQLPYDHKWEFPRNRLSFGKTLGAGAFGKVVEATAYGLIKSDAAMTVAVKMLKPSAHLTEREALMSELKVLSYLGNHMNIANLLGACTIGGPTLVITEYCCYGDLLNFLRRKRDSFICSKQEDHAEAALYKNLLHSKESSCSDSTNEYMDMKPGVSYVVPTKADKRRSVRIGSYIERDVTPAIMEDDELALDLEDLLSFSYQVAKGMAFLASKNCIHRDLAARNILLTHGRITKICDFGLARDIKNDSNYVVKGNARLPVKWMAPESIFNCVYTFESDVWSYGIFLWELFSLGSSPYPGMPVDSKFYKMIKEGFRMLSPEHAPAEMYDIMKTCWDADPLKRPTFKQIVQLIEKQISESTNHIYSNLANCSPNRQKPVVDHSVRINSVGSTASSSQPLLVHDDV
Chain of 3-phosphoinositide-dependent protein kinase 1 (Homo sapiens) (O15530 whole entry, the tested form may be a part, canonical isoform): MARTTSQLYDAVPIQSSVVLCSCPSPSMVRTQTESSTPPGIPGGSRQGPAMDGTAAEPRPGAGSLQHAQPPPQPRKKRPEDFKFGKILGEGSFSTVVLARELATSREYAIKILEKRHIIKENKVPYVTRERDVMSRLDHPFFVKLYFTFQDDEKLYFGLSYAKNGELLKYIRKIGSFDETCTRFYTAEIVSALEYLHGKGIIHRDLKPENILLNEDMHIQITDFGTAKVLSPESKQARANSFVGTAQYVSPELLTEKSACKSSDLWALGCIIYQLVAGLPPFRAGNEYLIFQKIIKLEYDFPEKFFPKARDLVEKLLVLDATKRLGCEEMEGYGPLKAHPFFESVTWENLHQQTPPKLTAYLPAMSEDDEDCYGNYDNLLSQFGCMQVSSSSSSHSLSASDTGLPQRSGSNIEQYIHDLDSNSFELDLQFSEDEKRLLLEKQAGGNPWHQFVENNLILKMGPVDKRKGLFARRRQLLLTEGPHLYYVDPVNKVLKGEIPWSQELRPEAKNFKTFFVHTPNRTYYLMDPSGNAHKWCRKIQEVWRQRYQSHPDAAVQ
Chain of Phosphatidylinositol 4,5-bisphosphate 3-kinase catalytic subunit alpha isoform (Homo sapiens), P42336 [E545A] (P42336 whole entry E545A, the tested form may be a part, canonical isoform): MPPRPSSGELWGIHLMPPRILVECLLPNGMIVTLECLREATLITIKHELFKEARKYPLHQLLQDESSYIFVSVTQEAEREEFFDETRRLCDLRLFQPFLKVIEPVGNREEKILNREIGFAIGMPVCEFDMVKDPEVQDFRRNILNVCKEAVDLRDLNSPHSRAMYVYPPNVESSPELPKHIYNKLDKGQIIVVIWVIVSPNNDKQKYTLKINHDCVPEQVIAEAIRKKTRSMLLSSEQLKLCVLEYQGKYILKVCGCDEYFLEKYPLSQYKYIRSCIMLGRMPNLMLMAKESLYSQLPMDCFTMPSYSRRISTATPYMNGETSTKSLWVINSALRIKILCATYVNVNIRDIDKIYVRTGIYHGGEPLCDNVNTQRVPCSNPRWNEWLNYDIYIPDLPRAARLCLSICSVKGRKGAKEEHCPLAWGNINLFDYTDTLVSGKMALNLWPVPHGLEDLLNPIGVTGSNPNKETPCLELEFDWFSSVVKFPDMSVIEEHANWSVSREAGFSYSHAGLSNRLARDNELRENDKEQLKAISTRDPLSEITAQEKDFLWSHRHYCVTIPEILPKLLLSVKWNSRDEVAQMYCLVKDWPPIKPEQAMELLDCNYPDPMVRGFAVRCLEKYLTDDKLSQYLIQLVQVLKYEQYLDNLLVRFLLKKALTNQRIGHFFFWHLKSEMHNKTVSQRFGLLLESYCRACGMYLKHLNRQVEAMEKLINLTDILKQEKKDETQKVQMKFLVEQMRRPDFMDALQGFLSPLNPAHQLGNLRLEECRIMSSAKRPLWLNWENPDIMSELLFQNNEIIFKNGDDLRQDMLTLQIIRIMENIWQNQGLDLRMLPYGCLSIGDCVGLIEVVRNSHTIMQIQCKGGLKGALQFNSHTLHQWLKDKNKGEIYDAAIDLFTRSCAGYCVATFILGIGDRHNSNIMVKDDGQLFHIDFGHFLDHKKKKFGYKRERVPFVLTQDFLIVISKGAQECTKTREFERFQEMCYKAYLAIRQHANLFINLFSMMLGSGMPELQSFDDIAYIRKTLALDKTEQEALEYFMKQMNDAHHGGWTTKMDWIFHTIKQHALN

Q: With `CCC(=O)Nc1ccc(C(=O)Nc2ccc(Nc3ncc4c(n3)N(C)c3ccc(C)cc3C(=O)N4C)cc2)cc1` as the compound, how does the Activity [1] read?
A: 99%

Q: What about the Activity [2] of the same compound?
A: 100%

Q: What about the Activity [3] of the same compound?
A: 59%

Q: And the Activity [4]?
A: 83%

Q: What about the Activity [5] of the same compound?
A: 97%

Q: And the Activity [6]?
A: 86%

Q: What about the Activity [7] of the same compound?
A: 93%

Q: And the Activity [8]?
A: 90%

Q: And the Activity [9]?
A: 97%

Q: And the Activity [10]?
A: 94%

Q: What about the Activity [11] of the same compound?
A: 90%

Q: And the Activity [12]?
A: 85%

Q: And the Activity [13]?
A: 56%

Q: What about the Activity [14] of the same compound?
A: 70%

Q: And the Activity [15]?
A: 96%

Q: What about the Activity [16] of the same compound?
A: 50%

Q: What about the Activity [17] of the same compound?
A: 82%

Q: What about the Activity [18] of the same compound?
A: 65%

Q: And the Activity [19]?
A: 100%

Q: And the Activity [20]?
A: 94%

Q: What about the Activity [21] of the same compound?
A: 74%

Q: What about the Activity [22] of the same compound?
A: 95%

Q: And the Activity [23]?
A: 97%

Q: And the Activity [24]?
A: 77%

Q: What about the Activity [25] of the same compound?
A: 77%

Q: With `C=CC(=O)Nc1ccc(C(=O)Nc2ccc(Nc3ncc4c(n3)N(C)c3ccc(C)cc3C(=O)N4C)cc2)cc1` as the compound, how does the Activity [1] read?
A: 100%

Q: What about the Activity [2] of the same compound?
A: 96%

Q: What about the Activity [3] of the same compound?
A: 100%

Q: And the Activity [4]?
A: 45%

Q: And the Activity [5]?
A: 93%

Q: And the Activity [6]?
A: 90%

Q: And the Activity [7]?
A: 78%

Q: And the Activity [8]?
A: 100%

Q: What about the Activity [9] of the same compound?
A: 91%

Q: What about the Activity [10] of the same compound?
A: 100%

Q: What about the Activity [11] of the same compound?
A: 100%

Q: What about the Activity [12] of the same compound?
A: 85%

Q: What about the Activity [13] of the same compound?
A: 87%

Q: What about the Activity [14] of the same compound?
A: 84%

Q: What about the Activity [15] of the same compound?
A: 100%

Q: What about the Activity [16] of the same compound?
A: 100%

Q: And the Activity [17]?
A: 100%

Q: And the Activity [18]?
A: 92%

Q: What about the Activity [19] of the same compound?
A: 97%

Q: And the Activity [20]?
A: 96%

Q: What about the Activity [21] of the same compound?
A: 96%

Q: What about the Activity [22] of the same compound?
A: 98%

Q: What about the Activity [23] of the same compound?
A: 95%

Q: And the Activity [24]?
A: 100%

Q: And the Activity [25]?
A: 83%
